Source: ChEMBL document CHEMBL4433210, “Synthesis and Evaluation of Bifunctional Aminothiazoles as Antiretrovirals Targeting the HIV-1 Nucleocapsid Protein” (ACS Med Chem Lett, 2019)
Values belong to the molecule of their own block, whether it stands above or below them. The source made the active and inactive calls.

How the values were obtained:
[1] = test system: Human immunodeficiency virus 1; test: Antiviral activity against wild type HIV1 NL4-3 infected in human TZM-bl cells assessed as reduction in viral replication after 48 hrs by bright Glo-luciferase reporter gene assay based BiCycle assay; assay type: functional, organism-based; conditions: Human immunodeficiency virus 1, NL4-3, TZM-bl
Summary of the method: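 BiCycle format: MT-2 cells infected with wild-type NL4-3 in the presence of compound dilutions. Virus produced in this first round was then quantified by infecting TZM-bl cells. IC50 was derived from the dose-response data.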

[2] = Inhibition of synthesized Nucleocapsid protein (11 to 55 residues) assessed as reduction in NC-induced cTAR DNA destabilization pre-treated with cTAR and Nucleocapsid (11-55) for 15 mins followed by compound addition at 10 uM by spectroflurometry relative to control
Summary of the method: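 NC chaperone inhibition assay: fluorescence monitoring of NC-induced destabilization of cTAR DNA labelled with Alexa488 at the 5′ end and Dabcyl quencher at the 3′ end. Compound is tested at 10 μM.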

[3] = test system: Human immunodeficiency virus 1; test: Antiviral activity against wild-type HIV1 NL4-3 infected in human TZM-bl cells treated with compound assessed as reduction in viral replication after 48 hrs by bright Glo-luciferase reporter gene assay based monocycle assay; conditions: Human immunodeficiency virus 1, NL4-3
[4] = test system: Human immunodeficiency virus 1; test: Antiviral activity against wild-type HIV1 NL4-3 infected infected in human MT2 cells assessed as reduction in HIV1 extracellular genomic RNA level at 1 uM and measured after 30 hrs post infection by TaqMan probe based RT-PCR analysis; assay type: functional, organism-based
Summary of the method: (§1)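 MT-2 cells were infected with NL4-3 at MOI 0.1 and incubated with test or reference agents at 20, 5 or 1 μM. Real-time PCR measured integrated HIV-1 DNA and intracellular and extracellular genomic HIV-1 RNA at 30 h post-infection. Levels are expressed as a percentage of the no-drug control culture.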

[5] = test system: Human immunodeficiency virus 1; test: Antiviral activity against wild-type HIV1 NL4-3 infected infected in human MT2 cells assessed as reduction in HIV1 intracellular genomic RNA level at 1 uM and measured after 30 hrs post infection by TaqMan probe based RT-PCR analysis; assay type: functional, organism-based; summary of the method: as §1
[6] = Cytotoxicity against human PBMC cells assessed as reduction in cell viability after 7 days by MTS assay; assay type: cell-based; conditions: read-out: TD50
Summary of the method: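 Cytotoxicity in peripheral blood mononuclear cells by MTS assay, giving TD50. Only compounds that met the BiCycle IC50 ≤ 5 μM criterion and were positive in the NC inhibition assay were tested.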

[7] = Selectivity index, ratio of TD50 for cytotoxicity aginst human PBMC cells to IC50 for antiviral activity against wild type HIV1 NL4-3 infected in human TZM-bl cells assessed as reduction in viral replication after 48 hrs by bright Glo-luciferase reporter gene assay based BiCycle assay; assay type: toxicity, cell-based; conditions: read-out: Selectivity Index
Summary of the method: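 SI calculated as TD50 from the PBMC MTS assay divided by IC50 from the BiCycle antiviral assay (MT-2 infection followed by TZM-bl read-out).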

[8] = test system: Human immunodeficiency virus 1; test: (§2) Antiviral activity against HIV1 12465 harboring protease M46I/I54V/Q58E/T74P/V82L/L90M mutant infected in human TZM-bl cells infected with supernatants from virus-infected human MT2 cells treated with compound for 72 hrs assessed as reduction in viral replication after 48 hrs by bright Glo-luciferase reporter gene assay; assay type: functional, organism-based; conditions: Human immunodeficiency virus 1, 12465
Summary of the method: (§3)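 BiCycle assay: MT-2 cells infected with a drug-resistant HIV-1 strain in the presence of compound dilutions. Virus produced in this first round is then measured by infecting TZM-bl cells. The readout is IC50.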

[9] = test system: Human immunodeficiency virus 1; test: as §2, with “11808” for “12465”, “L10F/K20T/V32I/L33F/I54V/G73S/I84V/L89V/L90M” for “M46I/I54V/Q58E/T74P/V82L/L90M”; assay type: functional, organism-based; conditions: Human immunodeficiency virus 1, 11808; summary of the method: as §3
[10] = test system: Human immunodeficiency virus 1; test: as §2, with “7401” for “12465”, “nucleoside reverse transcriptase M41L/E44D/D67N/T69D/M184V/L210W/T215Y” for “protease M46I/I54V/Q58E/T74P/V82L/L90M”; assay type: functional, organism-based; conditions: Human immunodeficiency virus 1, 7401; summary of the method: as §3
[11] = test system: Human immunodeficiency virus 1; test: as §2, with “12231” for “12465”, “non-nucleoside reverse transcriptase 103N/179F/181C” for “protease M46I/I54V/Q58E/T74P/V82L/L90M”; assay type: functional, organism-based; conditions: Human immunodeficiency virus 1, 12231; summary of the method: as §3
[12] = test system: Human immunodeficiency virus 1; test: Selectivity ratio of IC50 for HIV1 7401 harboring nucleoside reverse transcriptase M41L/E44D/D67N/T69D/M184V/L210W/T215Y mutant infected in human MT2 cells to IC50 for HIV1 NL4-3 infected in human MT2 cells; assay type: functional
Summary of the method: (§4)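 Fold change is the IC50 against the resistant strain divided by the IC50 against the wild-type NL4–3 reference. Both IC50 values come from the BiCycle assay (MT-2 infection, then TZM-bl readout of progeny virus).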

[13] = test system: Human immunodeficiency virus 1; test: Selectivity ratio of IC50 for HIV1 12231 harboring non-nucleoside reverse transcriptase 103N/179F/181C mutant infected in human MT2 cells to IC50 for HIV1 NL4-3 infected in human MT2 cells; assay type: functional; summary of the method: as §4
[14] = test system: Human immunodeficiency virus 1; test: Selectivity ratio of IC50 for HIV1 7400 harboring nucleoside reverse transcriptase M41L/D67N/M184V/L210W/T215Y mutant infected in human MT2 cells to IC50 for HIV1 NL4-3 infected in human MT2 cells; assay type: functional; summary of the method: as §4
[15] = test system: Human immunodeficiency virus 1; test: Selectivity ratio of IC50 for HIV1 12465 harboring protease M46I/I54V/Q58E/T74P/V82L/L90M mutant infected in human MT2 cells to IC50 for HIV1 NL4-3 infected in human MT2 cells; assay type: functional; summary of the method: as §4
[16] = test system: Human immunodeficiency virus 1; test: Selectivity ratio of IC50 for HIV1 11808 harboring protease L10F/K20T/V32I/L33F/I54V/G73S/I84V/L89V/L90M mutant infected in human MT2 cells to IC50 for HIV1 NL4-3 infected in human MT2 cells; assay type: functional; summary of the method: as §4
[17] = test system: Human immunodeficiency virus 1; test: Selectivity ratio of IC50 for HIV1 11845 harboring integrase 140S/148H double mutant mutant infected in human MT2 cells to IC50 for HIV1 NL4-3 infected in human MT2 cells; assay type: functional; summary of the method: as §4
[18] = test system: Human immunodeficiency virus 1; test: as §2, with “11845” for “12465”, “integrase 140S/148H double” for “protease M46I/I54V/Q58E/T74P/V82L/L90M”; assay type: functional, organism-based; conditions: Human immunodeficiency virus 1, 11845; summary of the method: as §3
[19] = test system: Human immunodeficiency virus 1; test: as §2, with “7400” for “12465”, “nucleoside reverse transcriptase M41L/D67N/M184V/L210W/T215Y” for “protease M46I/I54V/Q58E/T74P/V82L/L90M”; assay type: functional, organism-based; conditions: Human immunodeficiency virus 1, 7400; summary of the method: as §3
[20] = test system: Human immunodeficiency virus 1; test: Selectivity ratio of IC50 for HIV1 12229 harboring non-nucleoside reverse transcriptase L100I/K103N/H221Y mutant infected in human MT2 cells to IC50 for HIV1 NL4-3 infected in human MT2 cells; assay type: functional; summary of the method: as §4
[21] = test system: Human immunodeficiency virus 1; test: as §2, with “12229” for “12465”, “non-nucleoside reverse transcriptase L100I/K103N/H221Y” for “protease M46I/I54V/Q58E/T74P/V82L/L90M”; assay type: functional, organism-based; conditions: Human immunodeficiency virus 1, 12229; summary of the method: as §3
[22] = test system: Human immunodeficiency virus 1; test: Antiviral activity against wild-type HIV1 NL4-3 infected infected in human MT2 cells assessed as reduction in HIV1 integrated DNA at 1 uM and measured after 30 hrs post infection by Alu-LTR PCR protocol based method; assay type: functional, organism-based; summary of the method: as §1

Structure (SMILES): Nc1nc(-c2ccc(OCc3cccc(C(=O)N4CCN(C(=O)c5ccc(COc6ccccc6-c6csc(N)n6)cc5)CC4)c3)cc2)cs1
IC50 [1]: 28 µM
inhibition [2]: 15%
IC50 [3]: > 50 µM

Structure (SMILES): Nc1nc(CCNC(=O)c2ccc(COc3ccccc3-c3csc(N)n3)cc2)cs1
IC50 [1]: 36 µM
inhibition [2]: 16%
IC50 [3]: > 50 µM

Structure (SMILES): Cc1cc(/C=C/C#N)cc(C)c1Nc1ccnc(Nc2ccc(C#N)cc2)n1
Activity [4]: Active
Activity [5]: Active

IC50 [1]: > 100 µM
IC50 [3]: > 100 µM
Structure (SMILES): Nc1nc(-c2ccccc2OCc2ccc(C(=O)NCCN3CCOCC3)cc2)cs1

Structure (SMILES): Nc1nc(-c2ccc(OCc3cccc(C(=O)NCCNC(=O)c4ccc(COc5ccccc5-c5coc(N)n5)cc4)c3)cc2)co1
IC50 [1]: 6.2 µM
inhibition [2]: 21%
IC50 [3]: > 50 µM

Structure (SMILES): Nc1nc(-c2ccc(OCc3cccc(C(=O)NCCNC(=O)c4ccc(COc5cccc6sc(N)nc56)cc4)c3)cc2)cs1
IC50 [1]: 37 µM
inhibition [2]: 17%
IC50 [3]: > 50 µM

Structure (SMILES): Nc1nc(-c2ccc(C(=O)NCCCNC(=O)c3ccc(COc4ccccc4-c4csc(N)n4)cc3)cc2)cs1
IC50 [1]: 15 µM
inhibition [2]: 15%
IC50 [3]: 12 µM

Structure (SMILES): Nc1nc(-c2ccc(OCc3cccc(C(=O)NCCCCNC(=O)c4ccc(COc5ccccc5-c5csc(N)n5)cc4)c3)cc2)cs1
IC50 [1]: 5 µM
CC50 at 168 h [6]: > 100 µM
inhibition [2]: 19%
selectivity ratio at 48 h [7]: > 20
IC50 [3]: 16 µM

Structure (SMILES): Nc1ccc(NCCNC(=O)c2ccc(COc3ccccc3-c3csc(N)n3)cc2)nc1.O=C(O)C(F)(F)F.O=C(O)C(F)(F)F.O=C(O)C(F)(F)F
IC50 [8]: 6 µM
IC50 [9]: 3 µM
IC50 [10]: 2.7 µM
IC50 [1]: 3.8 µM
CC50 at 168 h [6]: 45 µM
inhibition [2]: 15%
IC50 [11]: 5 µM
Ratio IC50 [12]: 0.7
Ratio IC50 [13]: 1.3
selectivity ratio at 48 h [7]: 12
Ratio IC50 [14]: 0.4
Ratio IC50 [15]: 1.6
Ratio IC50 [16]: 0.8
Ratio IC50 [17]: 0.6
IC50 [18]: 2.3 µM
IC50 [19]: 1.5 µM
IC50 [3]: > 50 µM
Ratio IC50 [20]: 3.1
IC50 [21]: 12 µM

Structure (SMILES): Nc1nc(-c2ccc(OCc3cccc(C(=O)NCCNC(=O)c4ccc(COc5ccccc5-c5csc(N)n5)cc4)c3)cc2)cs1.O=C(O)C(F)(F)F.O=C(O)C(F)(F)F
IC50 [8]: 1.2 µM
IC50 [9]: 2.1 µM
IC50 [10]: 1.2 µM
IC50 [1]: 1.3 µM
CC50 at 168 h [6]: 30 µM
inhibition [2]: 24%
IC50 [11]: 0.8 µM
Ratio IC50 [12]: 0.9
Ratio IC50 [13]: 0.6
selectivity ratio at 48 h [7]: 23
Ratio IC50 [14]: 0.6
Ratio IC50 [15]: 0.9
Ratio IC50 [16]: 1.3
Ratio IC50 [17]: 0.8
IC50 [18]: 1 µM
IC50 [19]: 0.8 µM
IC50 [3]: 5 µM
Ratio IC50 [20]: 1.7
IC50 [21]: 2.2 µM

Structure (SMILES): Cc1nnc(C(=O)NC(C)(C)c2nc(C(=O)NCc3ccc(F)cc3)c(O)c(=O)n2C)o1
Activity [22]: Active

IC50 [1]: > 100 µM
IC50 [3]: > 100 µM
Structure (SMILES): Nc1ccc(NCCNS(=O)(=O)c2ccc(COc3ccccc3-c3csc(N)n3)cc2)nc1

Structure (SMILES): Nc1nc(-c2ccc(C(=O)NCCNC(=O)c3ccc(COc4ccccc4-c4csc(N)n4)cc3)cc2)cs1
IC50 [1]: 5 µM
inhibition [2]: inactive
IC50 [3]: 30 µM

Structure (SMILES): Nc1nc(-c2ccccc2OCc2ccc(C(=O)NCCCNc3ccc([N+](=O)[O-])cn3)cc2)cs1
IC50 [1]: 12 µM
inhibition [2]: 21%
IC50 [3]: 28 µM

Structure (SMILES): Nc1nc(-c2ccc(OCc3cccc(C(=O)NCCNC(=O)c4ccc(COc5ccc(F)cc5-c5csc(N)n5)cc4)c3)cc2)cs1.O=C(O)C(F)(F)F.O=C(O)C(F)(F)F
IC50 [8]: 2 µM
IC50 [9]: 0.8 µM
IC50 [10]: 0.6 µM
IC50 [1]: 1.1 µM
CC50 at 168 h [6]: > 50 µM
inhibition [2]: 16%
IC50 [11]: 4 µM
Ratio IC50 [12]: 0.5
Ratio IC50 [13]: 3.6
selectivity ratio at 48 h [7]: > 45
Ratio IC50 [14]: 1
Ratio IC50 [15]: 1.8
Ratio IC50 [16]: 0.7
Ratio IC50 [17]: 2.7
IC50 [18]: 3 µM
IC50 [19]: 1.1 µM
IC50 [3]: > 50 µM
Ratio IC50 [20]: 0.8
IC50 [21]: 0.9 µM

IC50 [1]: > 100 µM
IC50 [3]: > 100 µM
Structure (SMILES): Nc1nc(CC(=O)NCCNC(=O)c2ccc(COc3ccccc3-c3csc(N)n3)cc2)cs1

Structure (SMILES): Nc1nc(-c2ccc(OCc3cccc(C(=O)NCCCNC(=O)c4ccc(COc5ccccc5-c5csc(N)n5)cc4)c3)cc2)cs1
IC50 [1]: 12 µM
inhibition [2]: 16%
IC50 [3]: > 50 µM

Structure (SMILES): Nc1nc(CCc2nc(-c3ccc(COc4ccccc4-c4csc(N)n4)cc3)no2)cs1
IC50 [1]: 6 µM
inhibition [2]: inactive
IC50 [3]: 35 µM
